Screening results (PubChem BioAssay)
Compounds with a hit are over-represented: about 2.3% of the library has one in this group of screens.
MCL1 BIM primary – disrupts human MCL1 binding to BIM-BH3 peptide; inhibition, % at 10.9 µM; actives 0.68% (n = 320,000); GST-MCL1 / FITC-Bim-BH3 fluorescence polarization; AID 2057;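 active = inhibition above the mean inhibition of all tested compounds plus 3 SD, set per campaign, cut at about 40% in these data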;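 also: higher means more loss of mP so more displacement of Bim peptide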
Target sequence (Q07820 whole entry, looked up): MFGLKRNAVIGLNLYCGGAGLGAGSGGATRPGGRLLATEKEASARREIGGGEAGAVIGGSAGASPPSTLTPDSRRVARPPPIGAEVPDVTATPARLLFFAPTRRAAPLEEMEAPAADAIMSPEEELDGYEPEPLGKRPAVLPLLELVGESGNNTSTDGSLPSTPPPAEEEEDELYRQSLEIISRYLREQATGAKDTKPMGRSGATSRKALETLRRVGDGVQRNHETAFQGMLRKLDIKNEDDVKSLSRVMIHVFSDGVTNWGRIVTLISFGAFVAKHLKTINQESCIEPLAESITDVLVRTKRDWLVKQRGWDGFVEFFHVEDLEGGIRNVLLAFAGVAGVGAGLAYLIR
T cell HTS – T cell immune modulators affecting CD8 T cell-vesicle binding; actives 0.068% (n = 330,000); response (vesicle binding), % at 7 µM; AID 2052; 2C CD8+ T cell-vesicle binding, flow cytometry; stronger effect = lower value;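 active = response, share of CD8 T cells binding vesicles, and their 90th percentile fluorescence all below set limits, cut at about 80% in these data, passing the limit was not always enough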;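 also: values below 100% mean blocked vesicle binding to the CD8+ T cells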
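Material: 2C TCR transgenic mouse naive CD8+ T cells, MACS-purified. Also added: QL9-charged Drosophila Ld/ICAM-1/B7-1 vesicles. Timing: binding 1.5 h at 37 °C. Measured by: high-throughput flow cytometry with anti-B7-1 and anti-CD8 staining. Read-out: percent CD8+ FL2 mean versus row control. Controls: Unloaded micro-vesicles (low), QL9 vesicles with 0.7% DMSO (high).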
Bim-Mcl-1 – disrupts Bim peptide binding to human Mcl-1; Q07820; Bead-based flow cytometry, Bim peptide-Mcl-1 binding; inhibition, % at 10 µM; actives 0.1% (n = 190,000); in the data active = inhibition above about 40%
Mcl1 Bid PPI – Mcl-1/Bid interaction inhibition. inhibition, % at 21.7 µM. TR-FRET Mcl-1/Bid-Dy647 peptide binding, 1536-well. actives 0.97% (n = 220,000). AID 1021. Q07820;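 active = compounds that cut the binding signal by more than half at the single screening dose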;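 also: His-tagged Mcl-1 with europium anti-His antibody binding Bid BH3 peptide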
Pemphigus Ab inh – blocks pemphigus antibody binding to human desmoglein-3 | P32926 | DSG3-coupled beads, scFv-anti-DSG3-GFP binding, flow cytometry; stronger effect = lower value | binding (percent of control), % at 10 µM | actives 0.48% (n = 310,000) | AID 588358;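 active = binding more than 3 SD below its plate's average and above zero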;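 also: hits lower antibody fragment binding to DSG3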
Mcl1 Noxa PPI – Mcl-1/Noxa interaction inhibition | actives 1.5% (n = 220,000) | inhibition, % at 21.7 µM | Q07820 | TR-FRET Mcl-1/Noxa peptide binding, 2 h;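 active = compounds that cut the protein-peptide binding signal by more than 50% relative to plate controls in a single-dose test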;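 also: His-tagged Mcl-1 with rhodamine Noxa BH3 peptide and terbium anti-His antibody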
Numbers stand for hits; 0 = inactive; - = no result shown.

SMILES	MCL1 BIM primary	T cell HTS	Bim-Mcl-1	Mcl1 Bid PPI	Pemphigus Ab inh	Mcl1 Noxa PPI
CCOC(=O)c1cc2c(OC)c(OC)ccc2c2[nH]cc(C#N)c(=O)c12	-	-	-	-	0	-
Cc1ccc(NC(=O)c2cc(N3C(=O)C=CC3=O)ccc2N2CCOCC2)cc1	-	-	0	0	0	55
CCn1c(CSc2nc3ccccc3s2)nnc1SCC(=O)c1ccc(O)c(O)c1	0	0	0	0	0	62
CCCc1cc(C(=O)NNC(=S)NC2CCCCC2)cs1	0	0	-	-	-	-
CN(C)c1ccc(NC(=O)CCn2c(=S)oc3ccccc32)cc1	0	0	0	0	0	68
O=C(Nc1ccccn1)c1cc2cc([N+](=O)[O-])ccc2s1	0	0	0	0	0	0
COc1ccc(/C=C/C(=O)NCc2cn(C)nc2C)cc1COc1ccc(Cl)cc1Br	0	0	0	0	0	0
Cc1nc2nc(-c3ccc(Cl)cc3)cn2nc1C	0	0	0	0	0	0
COc1cc(/C=C2\C(=O)NN(c3ccccc3)C2=O)cc([N+](=O)[O-])c1O	0	0	0	0	0	50.6
CC(C)NC(=O)c1ccc(COCC(F)(F)F)cc1	0	0	0	87	0	0
CCOC(=O)C1=C(COC(=O)Cc2ccc(Br)cc2)NC(=O)NC1C (centres undefined)	0	0	-	-	0	-
CCn1c(SCC(=O)Nc2nc3ccc(C)cc3s2)nc2c(c1=O)SC(C)C2 (centres undefined)	0	0	0	56.2	0	0
Cc1ccc(SCCNC(=O)/C=C/c2ccc([N+](=O)[O-])cc2)cc1	0	0	0	0	0	0
CN1CCN(CC(=O)NC2CCCCC2)CC1	0	-	0	54	0	0
CC(=O)c1cccc(OCC(=O)Nc2ccccc2N2CCOCC2)c1	0	0	-	-	0	-
O=C(N/N=C/c1cccc([N+](=O)[O-])c1)c1cccs1	0	0	71	0	0	0
COc1cccc(C(=O)NCc2ccc3c(c2)cc(C)n3C)c1	0	0	0	0	82	0
CC1(C)Cc2nc3oc4c(=O)n(CC(=O)Nc5ccc(Cl)cc5)cnc4c3cc2CO1	0	0	-	0	87	0
O=C1c2ccccc2C(=O)N1CC#CCN1CCN(C(c2ccccc2)c2ccccc2)CC1	0	0	0	62.3	0	0
CC1(C2CCC3(C)OC3C2)CO1 (centres undefined)	-	-	-	-	0	-
COc1ccc(C(=O)N2CCN(Cc3ccccc3C)CC2)cc1OC	0	0	0	75	-	0
CCC12C(=Nc3c(Cl)cccc31)C[C@@H]1CCN3C(=O)CCC[C@H]2[C@H]13 (some centres undefined)	-	-	-	-	0	-
Cc1nc(NC(=O)c2ccc(-c3cc4ccccc4oc3=O)cc2)ccc1Br	0	0	0	0	-	0
CC(=O)Nc1ccc(C(=O)Nc2nc(-c3ccccn3)cs2)cc1	0	0	0	0	0	70
O=C(O)c1ccccc1NS(=O)(=O)c1cccc(C(F)(F)F)c1	0	0	0	0	0	0
SMILES	MCL1 BIM primary	T cell HTS	Bim-Mcl-1	Mcl1 Bid PPI	Pemphigus Ab inh	Mcl1 Noxa PPI
CCCc1c(C)nc(N2CCN(c3ccccc3OC)CC2)[nH]c1=O	0	0	-	-	0	-
O=C(Nc1nc(-c2ccccc2)cs1)c1ccco1	0	0	-	0	0	0
C[C@@H]1CN([C@@H](C)CO)C(=O)CCCn2nncc2CO[C@H]1CN(C)C(=O)c1ccncc1	-	-	-	-	0	-
O=C(CSC1=NNC(c2ccccn2)S1)Nc1ccc(C(F)(F)F)cc1 (centres undefined)	0	0	-	0	0	0
O=C1CSC(c2cccnc2)N1c1ccc(Cl)cc1 (centres undefined)	0	0	0	79.4	0	0
O=C1NC(Cc2ccccc2)c2nc3cc(Cl)ccc3c(=O)n2-c2ncccc21 (centres undefined)	-	-	-	-	0	-
O=C(Nc1ccccc1)C1CC2CCC1C2 (centres undefined)	0	0	-	-	0	-
Cc1ccc(S(=O)(=O)N2CCOCC2)cc1NC(=O)CN1CCN(c2ccc(O)cc2)CC1	0	0	0	0	0	52
COc1cccc(OCc2cc(C(=O)N3CCN(c4ccccc4OC)CC3)no2)c1	0	0	-	-	-	-
